Source: ChEMBL document CHEMBL4680121, “Development of (4-methoxyphenyl)-1H-tetrazol-5-amine regioisomers as a new class of selective antitubercular agents” (Eur J Med Chem, 2020)

Experiments:
Format in all cases: functional
[1] = system: Mycobacterium tuberculosis; test: Antitubercular activity against PAS/INH/EMB/RMP-resistant Mycobacterium tuberculosis Spec.210 assessed as inhibition of microbial growth incubated for 1 week by MABA method; settings: Mycobacterium tuberculosis, 210, 168 h; time 1 weeks
Outline: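 Microplate Alamar Blue assay in Middlebrook 7H9 broth with 10% OADC. Inoculum from fresh LJ culture was adjusted to McFarland 1 and diluted 1:20. DMSO stocks were two-fold serially diluted to final 0.125–512 µg/ml, with growth and sterile controls. Plates ran 1 week at 37 °C, then Alamar blue was added for 24 h. MIC is the lowest concentration preventing the blue-to-pink change.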

[2] = system: Mycobacterium tuberculosis; test: Antitubercular activity against PAS/INH/EMB/RMP-resistant Mycobacterium tuberculosis Spec.210 assessed as fractional inhibitory concentration index in presence of 1/2 x MIC isoniazid incubated for 14 days by MABA method; settings: time 14 day
Outline: (§1)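 Interaction analysis in Middlebrook 7H9 with 10% OADC. Combination MICs came from mixing the derivative (1 to 1/32 MIC) with the reference drug at 1/2 MIC, and the reverse, after 14 days at 37 °C with McFarland 1 inoculum. FICI was calculated from the combination MIC values and the MICs alone.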

[3] = system: Mycobacterium tuberculosis; test: Antitubercular activity against PAS/INH/EMB/RMP-resistant Mycobacterium tuberculosis Spec.210 assessed as fractional inhibitory concentration index in presence of 1/2 x MIC streptomycin incubated for 14 days by MABA method; settings: time 14 day; outline: as §1
[4] = system: Mycobacterium tuberculosis; test: Antitubercular activity against PAS/INH/EMB/RMP-resistant Mycobacterium tuberculosis Spec.210 assessed as fractional inhibitory concentration index in presence of 1/2 x MIC ethambutol incubated for 14 days by MABA method; settings: time 14 day; outline: as §1
[5] = system: Mycobacterium tuberculosis; test: Antitubercular activity against INH-resistant Mycobacterium tuberculosis Spec.800 harboring InhA promoter mutation assessed as fractional inhibitory concentration index in presence of 1/2 x MIC isoniazid incubated for 14 days by MABA method; settings: time 14 day; outline: as §1
[6] = system: Mycobacterium tuberculosis; test: Antitubercular activity against INH-resistant Mycobacterium tuberculosis Spec.800 harboring InhA promoter mutation assessed as fractional inhibitory concentration index in presence of 1/2 x MIC streptomycin incubated for 14 days by MABA method; settings: time 14 day; outline: as §1
[7] = system: Mycobacterium tuberculosis; test: Antitubercular activity against PAS/INH/EMB/RMP-resistant Mycobacterium tuberculosis Spec.210 assessed as reduction in bacterial growth incubated for 14 days in presence of 1/2 x MIC rifampicin by MABA method; settings: Mycobacterium tuberculosis, 210, 336 h; time 14 day
Outline: (§2)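 Checkerboard-style combination in Middlebrook 7H9 broth with 10% OADC. The test derivative was varied from 1 to 1/32 of its MIC, and the reference drug was fixed at 1/2 its own MIC. Single-agent MICs were determined first by MABA. Samples of 4 ml received inoculum at 1 McFarland and were incubated 14 days at 37 °C. The endpoint was the lowest derivative concentration that inhibited growth.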

[8] = system: Mycobacterium tuberculosis; test: Antitubercular activity against PAS/INH/EMB/RMP-resistant Mycobacterium tuberculosis Spec.210 assessed as reduction in bacterial growth incubated for 14 days in presence of 1/2 x MIC isoniazid by MABA method; settings: Mycobacterium tuberculosis, 210, 336 h; time 14 day; outline: as §2
[9] = system: Mycobacterium tuberculosis; test: Antitubercular activity against PAS/INH/EMB/RMP-resistant Mycobacterium tuberculosis Spec.210 assessed as reduction in bacterial growth incubated for 14 days in presence of 1/2 x MIC streptomycin by MABA method; settings: Mycobacterium tuberculosis, 210, 336 h; time 14 day; outline: as §2
[10] = system: Mycobacterium tuberculosis; test: Antitubercular activity against PAS/INH/EMB/RMP-resistant Mycobacterium tuberculosis Spec.210 assessed as reduction in bacterial growth incubated for 14 days in presence of 1/2 x MIC ethambutol by MABA method; settings: Mycobacterium tuberculosis, 210, 336 h; time 14 day; outline: as §2
[11] = system: Mycobacterium tuberculosis; test: Antitubercular activity against PAS/INH/EMB/RMP-resistant Mycobacterium tuberculosis Spec.210 assessed as isoniazid MIC incubated for 14 days in presence of isoniazid by MABA method; settings: Mycobacterium tuberculosis, 210, 336 h; time 14 day
Outline: (§3)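 In Middlebrook 7H9 with 10% OADC, the reference drug (INH, RMP, SM or EMB) at 1 to 1/32 of its MIC alone was mixed with the test derivative fixed at 1/2 its MIC. 4 ml samples were inoculated with McFarland 1 suspension and incubated 14 days at 37 °C. MIC is the lowest drug concentration in combination that inhibited growth.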

[12] = system: Mycobacterium tuberculosis; test: Antitubercular activity against PAS/INH/EMB/RMP-resistant Mycobacterium tuberculosis Spec.210 assessed as streptomycin MIC incubated for 14 days in presence of streptomycin by MABA method; settings: Mycobacterium tuberculosis, 210, 336 h; time 14 day
Outline: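 Combination assay in Middlebrook 7H9 broth with 10% OADC. The reference drug (INH, RMP, SM or EMB) was varied from 1 to 1/32 of its MIC, and the test derivative was fixed at 1/2 its own MIC. Single-agent MICs were determined first by MABA. Inoculum was 1 McFarland, with 14 days of incubation at 37 °C. The endpoint was the lowest reference-drug concentration that inhibited growth.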

[13] = system: Mycobacterium tuberculosis; test: Antitubercular activity against PAS/INH/EMB/RMP-resistant Mycobacterium tuberculosis Spec.210 assessed as ethambutol MIC incubated for 14 days in presence of ethambutol by MABA method; settings: Mycobacterium tuberculosis, 210, 336 h; time 14 day; outline: as §3
[14] = system: Mycobacterium tuberculosis; test: Antitubercular activity against INH-resistant Mycobacterium tuberculosis Spec.800 assessed as reduction in bacterial growth incubated for 14 days in presence of 1/2 x MIC rifampicin by MABA method; settings: Mycobacterium tuberculosis, 800, 336 h; time 14 day
Outline: (§4)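 Checkerboard-type combination in Middlebrook 7H9 with 10% OADC. The test derivative at 1 to 1/32 of its MIC alone was mixed with the reference drug fixed at 1/2 its MIC. 4 ml samples were inoculated with McFarland 1 suspension and incubated 14 days at 37 °C. MIC is the lowest derivative concentration in combination that inhibited growth in liquid medium.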

[15] = system: Mycobacterium tuberculosis; test: Antitubercular activity against INH-resistant Mycobacterium tuberculosis Spec.800 assessed as reduction in bacterial growth incubated for 14 days in presence of 1/2 x MIC streptomycin by MABA method; settings: Mycobacterium tuberculosis, 800, 336 h; time 14 day; outline: as §4
[16] = system: Mycobacterium tuberculosis; test: Antitubercular activity against INH-resistant Mycobacterium tuberculosis Spec.800 assessed as reduction in bacterial growth incubated for 14 days in presence of 1/2 x MIC ethambutol by MABA method; settings: Mycobacterium tuberculosis, 800, 336 h; time 14 day; outline: as §4
[17] = system: Mycobacterium tuberculosis; test: Antitubercular activity against INH-resistant Mycobacterium tuberculosis Spec.800 assessed as isoniazid MIC incubated for 14 days in presence of isoniazid by MABA method; settings: Mycobacterium tuberculosis, 800, 336 h; time 14 day; outline: as §3
[18] = system: Mycobacterium tuberculosis; test: Antitubercular activity against INH-resistant Mycobacterium tuberculosis Spec.800 assessed as streptomycin MIC incubated for 14 days in presence of streptomycin by MABA method; settings: Mycobacterium tuberculosis, 800, 336 h; time 14 day; outline: as §3
[19] = system: Mycobacterium tuberculosis; test: Antitubercular activity against INH-resistant Mycobacterium tuberculosis Spec.800 assessed as ethambutol MIC incubated for 14 days in presence of ethambutol by MABA method; settings: Mycobacterium tuberculosis, 800, 336 h; time 14 day; outline: as §3
[20] = system: Mycobacterium tuberculosis; test: Potency index, Ratio of rifampicin MIC to test compound MIC for antitubercular activity against PAS/INH/EMB/RMP-resistant Mycobacterium tuberculosis Spec.210 assessed as inhibition of microbial growth incubated for 1 week by MABA method; settings: time 1 weeks
[21] = system: Mycobacterium tuberculosis; test: Potency index, Ratio of isoniazid MIC to test compound MIC for antitubercular activity against PAS/INH/EMB/RMP-resistant Mycobacterium tuberculosis Spec.210 assessed as inhibition of microbial growth incubated for 1 week by MABA method; settings: time 1 weeks
[22] = system: Mycobacterium tuberculosis; test: Potency index, Ratio of streptomycin MIC to test compound MIC for antitubercular activity against PAS/INH/EMB/RMP-resistant Mycobacterium tuberculosis Spec.210 assessed as inhibition of microbial growth incubated for 1 week by MABA method; settings: time 1 weeks

Structure (SMILES) | MIC [1] [µg/mL] | fractional inhibitory concentration index (FICI) [2] | fractional inhibitory concentration index (FICI) [3] | fractional inhibitory concentration index (FICI) [4] | fractional inhibitory concentration index (FICI) [5] | fractional inhibitory concentration index (FICI) [6] | MIC [7] [µg/mL] | MIC [8] [µg/mL] | MIC [9] [µg/mL] | MIC [10] [µg/mL] | MIC [11] [µg/mL] | MIC [12] [µg/mL] | MIC [13] [µg/mL] | MIC [14] [µg/mL] | MIC [15] [µg/mL] | MIC [16] [µg/mL] | MIC [17] [µg/mL] | MIC [18] [µg/mL] | MIC [19] [µg/mL] | Ratio [20] | other results
COc1ccc(-n2nnnc2Nc2cccc(Br)c2)cc1 | 2 | 1.125 | 1.25 | 1.5 | 0.625 | 0.56 | 0.5 | 0.25 | 0.5 | 2 | 16 | 16 | 16 | 64 | 8 | 32 | 1 | 0.5 | 1 | 16 | Ratio [21]: 8; Ratio [22]: 8
COc1ccc(-n2nnnc2Nc2ccc(Br)cc2)cc1 | 2 | 0.625 | 1 | 1.5 | 0.5 | 0.375 | 1 | 0.25 | 1 | 2 | 8 | 8 | 16 | 128 | 16 | 32 | 0.5 | 0.25 | 1 | 16 | Ratio [21]: 8; Ratio [22]: 8
